Results published in ChEMBL document CHEMBL4837218, “Synthesis and in vitro antitumour activity of 4(R)-methyl-3-O-phosphonomethyl-α-l-threose nucleosides” (Eur J Med Chem, 2021).
Calls of active or inactive are those of the source. No cut-off for these calls is given here.

Tests used:
MDA-MB-231 [1] = assay: Induction of DNA damage in human MDA-MB-231 cells assessed as increase in Chk2 phosphorylation at Thr68 residue at 3 to 9 uM measured after 48 hrs by western blot analysis; format: functional, cell-based; conditions: dose 3-9 µM
Method in brief: (§1)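 Cells exposed to graded concentrations for 48 h, then proteins extracted. Run on SDS-PAGE (5–15% gels) and transferred to nitrocellulose. Blocked 2 h in 5% nonfat milk in PBS/0.1% Tween 20, primary antibody overnight at 4 °C, biotin-conjugated secondary 1 h. Visualized on X-ray film with densitometric quantitation; three independent experiments.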

MCF7 [2] = assay: Inhibition of PI3K/AKT signalling pathway in human MCF7 cells assessed as downregulation of AKT phosphorylation at Ser473 residue at 1 to 4 uM measured after 48 hrs by Western blot analysis; format: cell-based; conditions: dose 1-4 µM
Method in brief: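 After 48 h exposure to compound at several concentrations, cells collected and proteins extracted. SDS-PAGE on 5–15% gels, transfer to nitrocellulose, blocking 2 h in 5% nonfat milk in PBS/0.1% Tween 20, primary antibodies overnight at 4 °C, biotin-conjugated secondary 1 h. Detection on X-ray film; band densitometry.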

MCF7 [3] = assay: Induction of apoptosis in human MCF7 cells assessed as increase in Bad protein expression at 1 to 4 uM measured after 48 hrs by western blot analysis; format: functional, cell-based; conditions: dose 1-4 µM
Method in brief: (§2)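 MCF-7 and MDA-MB-231 breast cancer cells treated 48 h with a concentration series, then lysed for protein. SDS-PAGE on 5–15% gels, transfer to nitrocellulose. Blocked 2 h in 5% nonfat milk/PBS-0.1% Tween 20, primary antibodies overnight at 4 °C, biotin-conjugated secondary 1 h. X-ray film detection with densitometric quantification.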

MDA-MB-231 [4] = assay: Induction of mitochondrial membrane potential loss in human MDA-MB-231 cells assessed as green fluorescence intensity at 9 uM measured after 48 hrs by JC1 staining-based flow cytometry analysis (reference value: 0.8%); format: functional
MDA-MB-231 [5] = assay: Induction of DNA damage in human MDA-MB-231 cells assessed as increase in Chk1 protein expression at 3 to 9 uM measured after 48 hrs by western blot analysis; format: functional, cell-based; conditions: dose 3-9 µM; method in brief: as §1
MCF7 [6] = assay: Induction of apoptosis in human MCF7 cells assessed as late apoptotic cells at 4 uM measured after 48 hrs by Annexin V-FITC/propidium iodide staining based flow cytometric analysis (reference value: 0.6 %); format: functional
MDA-MB-231 [7] = assay: Induction of G2/M phase cell cycle arrest in human MDA-MB-231 cells assessed as downregulation of p-cdc2 protein expression at 9 uM measured after 48 hrs in presence of cdc25c inhibitor, NSC663284 by western blot analysis; format: functional, cell-based
MDA-MB-231 [8] = assay: Antiproliferative activity against human MDA-MB-231 cells assessed as reduction in cell viability at 0.03 to 16 uM measured after 24 to 72 hrs by MTT assay; format: functional, cell-based; conditions: dose 0.03-16 µM, time 24-72 hrs
Method in brief: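 MTT viability time course on the breast cancer cells with increasing compound concentrations for 24, 48 and 72 h. Cells seeded at 3000/well and allowed 12 h before treatment. MTT (5 mg/mL solution) applied for 4 h, crystals dissolved in DMSO, absorbance read at 570/630 nm. Viability expressed relative to untreated cells.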

MCF7 [9] = assay: Induction of apoptosis in human MCF7 cells assessed as increase in cleaved caspase 3 protein expression at 4 uM measured after 48 hrs in presence of cdc25c inhibitor, NSC663284 by western blot analysis; format: functional, cell-based
Method in brief: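 Four arms per cell line: untreated, test compound, 0.3 µM NSC663284 alone, and combination. Proteins harvested after 48 h and resolved by SDS-PAGE on 5–15% gels, transferred to nitrocellulose. Blocked 2 h in milk/PBS-Tween, primary antibodies overnight at 4 °C, biotin-conjugated secondary. Read on X-ray film with densitometry.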

MCF7 [10] = assay: Cell cycle arrest in human MCF7 cells assessed as accumulation at G1 phase at 2 uM measured after 48 hrs by propidium iodide staining based flow cytometry (reference value: 70.09 %); format: functional
MCF7 [11] = assay: Induction of apoptosis in human MCF7 cells assessed as early apoptotic cells at 2 uM measured after 48 hrs by Annexin V-FITC/propidium iodide staining based flow cytometric analysis (reference value: 3 %); format: functional
MDA-MB-231 [12] = assay: Induction of apoptosis in human MDA-MB-231 cells assessed as increase in Bad protein expression at 3 to 9 uM measured after 48 hrs by western blot analysis; format: functional, cell-based; conditions: dose 3-9 µM; method in brief: as §2
MDA-MB-231 [13] = assay: Induction of apoptosis in human MDA-MB-231 cells assessed as increase in Noxa protein expression at 3 to 9 uM measured after 48 hrs by western blot analysis; format: functional, cell-based; conditions: dose 3-9 µM; method in brief: as §2
MCF7 [14] = assay: Inhibition of colony formation in human MCF7 cells incubated for 24 hrs followed by medium removal and measured after 7 days by crystal violet staining based assay; format: functional, cell-based; conditions: dose 1-4 µM
Method in brief: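 Cells seeded at 1 × 10³ per well in six-well plates and left overnight. Compound (DMSO solution) given in fresh medium for 24 h, then medium removed and plates grown another 7 days. Colonies washed with PBS, fixed in 4% paraformaldehyde 30 min, stained with 0.1% crystal violet 30 min, photographed and counted.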

MCF7 [15] = assay: Cell cycle arrest in human MCF7 cells assessed as accumulation at S phase at 1 uM measured after 48 hrs by propidium iodide staining based flow cytometry (reference value: 25.34 %); format: functional
MDA-MB-231 [16] = assay: Induction of mitochondrial membrane potential loss in human MDA-MB-231 cells assessed as red fluorescence intensity at 9 uM measured after 48 hrs by JC1 staining-based flow cytometry analysis (reference value: 99.2 %); format: functional
MDA-MB-231 [17] = assay: Cell cycle arrest in human MDA-MB-231 cells assessed as accumulation of cells at G2/M phase at 9 uM in presence of cdc25c inhibitor, NSC663284 measured after 48 hrs by PI staining based flow cytometry; format: functional
Method in brief: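 Four arms (untreated, test compound alone, 0.3 NSC663284 alone, combination) applied to cells for 48 h. Cells were fixed in 70% ice-cold ethanol at 4 °C overnight and stained with RNase/PI for 30 min in the dark. G2/M fraction was read by flow cytometry.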

MDA-MB-231 [18] = assay: Induction of apoptosis in human MDA-MB-231 cells assessed as early apoptotic cells at 9 uM measured after 48 hrs by Annexin V-FITC/propidium iodide staining based flow cytometric analysis (reference value: 1%); format: functional

## C[C@H]1O[C@@H](n2cnc3c(N)nc(F)nc32)[C@H](O)[C@H]1OCP(=O)([O-])[O-].[Na+].[Na+]
MDA-MB-231 [1]
  Activity: Active
MCF7 [2]
  inhibition: Active
MCF7 [3]
  Activity: Active
MDA-MB-231 [4]
  Activity: 63%
MDA-MB-231 [5]
  Activity: Active
MCF7 [6]
  Activity: 8.7%
MDA-MB-231 [7]
  Activity: inactive
MDA-MB-231 [8]
  Activity: Active
MCF7 [9]
  Activity: inactive
MCF7 [10]
  Activity: 41.43%
MCF7 [11]
  Activity: 46.3%
MDA-MB-231 [12]
  Activity: Active
MDA-MB-231 [13]
  Activity: Active
MCF7 [14]
  inhibition: Dose-Dependent Effect
MCF7 [15]
  Activity: 18.63%
MDA-MB-231 [16]
  Activity: 37%
MDA-MB-231 [17]
  Activity: inactive
MDA-MB-231 [18]
  Activity: 24.8%
